The source made the active and inactive calls. The rule behind the calls is not given here.
Key:
L02 = test: Antiproliferative activity against human L02 cells assessed as reduction in cell viability at 5 uM incubated for 72 hrs by MTT assay relative to Ceritinib; assay type: cell-based; conditions: l02, 72 h
In short: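 Normal human liver LO2 cells were grown at 37 °C, 5% CO₂ with 10% FBS and seeded at 2−5 × 10³ per well for 24 h. Compound was added at 5 μM for 72 h, followed by MTT for 1−4 h and absorbance read at 450 nm. Inhibition rate was taken from OD.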

[1] = target: T1, ALK tyrosine kinase receptor (Homo sapiens, UniProt Q9UM73); test: Inhibition of N-terminal GST tagged human ALK cytoplasmic domain (1058 to 1620 residues) expressed in Sf21 cells at 200 nM incubated for 10 mins by mobility shift assay
Target sequence in this assay (Q9UM73 19-1620 limits assumed): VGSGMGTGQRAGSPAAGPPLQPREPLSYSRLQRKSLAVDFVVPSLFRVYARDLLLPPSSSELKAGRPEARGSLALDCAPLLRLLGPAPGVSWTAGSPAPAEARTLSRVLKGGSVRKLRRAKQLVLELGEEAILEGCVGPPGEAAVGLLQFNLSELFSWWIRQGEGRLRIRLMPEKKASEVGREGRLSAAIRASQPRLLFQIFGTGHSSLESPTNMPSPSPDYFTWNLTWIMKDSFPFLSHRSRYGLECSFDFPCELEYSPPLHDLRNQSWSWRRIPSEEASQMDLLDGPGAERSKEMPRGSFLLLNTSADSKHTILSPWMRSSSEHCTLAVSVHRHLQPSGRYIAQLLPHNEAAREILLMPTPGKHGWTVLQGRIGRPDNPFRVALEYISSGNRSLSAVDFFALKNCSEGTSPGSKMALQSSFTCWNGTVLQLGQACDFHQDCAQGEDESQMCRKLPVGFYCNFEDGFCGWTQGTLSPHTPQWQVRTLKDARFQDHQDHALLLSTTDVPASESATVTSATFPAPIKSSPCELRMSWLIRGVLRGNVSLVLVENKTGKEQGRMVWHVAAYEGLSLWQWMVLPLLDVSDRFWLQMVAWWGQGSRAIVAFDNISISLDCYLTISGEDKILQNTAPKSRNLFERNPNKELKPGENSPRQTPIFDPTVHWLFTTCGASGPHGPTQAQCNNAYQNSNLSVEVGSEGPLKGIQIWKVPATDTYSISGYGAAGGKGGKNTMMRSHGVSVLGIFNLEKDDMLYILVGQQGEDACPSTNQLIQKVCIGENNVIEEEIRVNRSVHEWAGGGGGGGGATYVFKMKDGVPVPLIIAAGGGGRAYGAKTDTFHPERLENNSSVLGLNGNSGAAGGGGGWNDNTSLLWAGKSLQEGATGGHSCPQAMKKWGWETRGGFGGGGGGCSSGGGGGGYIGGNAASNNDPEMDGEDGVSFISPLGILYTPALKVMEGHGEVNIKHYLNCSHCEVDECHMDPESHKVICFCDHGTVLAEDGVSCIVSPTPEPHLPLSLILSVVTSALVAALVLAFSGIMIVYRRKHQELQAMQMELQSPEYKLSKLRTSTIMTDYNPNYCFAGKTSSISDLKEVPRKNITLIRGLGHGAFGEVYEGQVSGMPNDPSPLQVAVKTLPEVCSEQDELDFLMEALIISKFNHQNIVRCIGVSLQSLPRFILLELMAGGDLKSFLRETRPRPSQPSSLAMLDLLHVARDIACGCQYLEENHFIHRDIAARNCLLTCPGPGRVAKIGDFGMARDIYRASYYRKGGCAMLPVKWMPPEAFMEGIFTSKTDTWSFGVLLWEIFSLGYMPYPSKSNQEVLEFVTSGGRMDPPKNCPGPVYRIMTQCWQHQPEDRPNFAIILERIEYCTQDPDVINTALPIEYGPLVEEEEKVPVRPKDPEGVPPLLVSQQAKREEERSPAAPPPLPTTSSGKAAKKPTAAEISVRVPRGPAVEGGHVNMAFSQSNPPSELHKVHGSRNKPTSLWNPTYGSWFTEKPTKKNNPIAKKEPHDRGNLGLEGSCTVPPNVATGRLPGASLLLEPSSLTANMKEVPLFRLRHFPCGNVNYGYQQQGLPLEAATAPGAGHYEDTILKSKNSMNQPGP

NCI-H3122 [2] = test: Antiproliferative activity against human NCI-H3122 cells assessed as reduction in cell viability incubated for 72 hrs by MTT assay; conditions: NCI-H3122, 72 h
[3] = target: T1, ALK tyrosine kinase receptor; test: Inhibition of N-terminal GST tagged human ALK cytoplasmic domain (1058 to 1620 residues) expressed in Sf21 cells at 20 nM incubated for 10 mins by mobility shift assay
Target sequence in this assay (Q9UM73 19-1620 limits assumed): as above

[4] = target: T1, ALK tyrosine kinase receptor; test: Inhibition of N-terminal GST tagged human ALK cytoplasmic domain (1058 to 1620 residues) expressed in Sf21 cells by mobility shift assay
In short: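 Wild-type ALK, kinase substrate and ATP at Km were combined with compound in kinase buffer and incubated 10 min at room temperature. Read-out was by mobility shift, and IC50 was derived by curve fitting.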
Target sequence in this assay (Q9UM73 whole entry, the tested form may be a part): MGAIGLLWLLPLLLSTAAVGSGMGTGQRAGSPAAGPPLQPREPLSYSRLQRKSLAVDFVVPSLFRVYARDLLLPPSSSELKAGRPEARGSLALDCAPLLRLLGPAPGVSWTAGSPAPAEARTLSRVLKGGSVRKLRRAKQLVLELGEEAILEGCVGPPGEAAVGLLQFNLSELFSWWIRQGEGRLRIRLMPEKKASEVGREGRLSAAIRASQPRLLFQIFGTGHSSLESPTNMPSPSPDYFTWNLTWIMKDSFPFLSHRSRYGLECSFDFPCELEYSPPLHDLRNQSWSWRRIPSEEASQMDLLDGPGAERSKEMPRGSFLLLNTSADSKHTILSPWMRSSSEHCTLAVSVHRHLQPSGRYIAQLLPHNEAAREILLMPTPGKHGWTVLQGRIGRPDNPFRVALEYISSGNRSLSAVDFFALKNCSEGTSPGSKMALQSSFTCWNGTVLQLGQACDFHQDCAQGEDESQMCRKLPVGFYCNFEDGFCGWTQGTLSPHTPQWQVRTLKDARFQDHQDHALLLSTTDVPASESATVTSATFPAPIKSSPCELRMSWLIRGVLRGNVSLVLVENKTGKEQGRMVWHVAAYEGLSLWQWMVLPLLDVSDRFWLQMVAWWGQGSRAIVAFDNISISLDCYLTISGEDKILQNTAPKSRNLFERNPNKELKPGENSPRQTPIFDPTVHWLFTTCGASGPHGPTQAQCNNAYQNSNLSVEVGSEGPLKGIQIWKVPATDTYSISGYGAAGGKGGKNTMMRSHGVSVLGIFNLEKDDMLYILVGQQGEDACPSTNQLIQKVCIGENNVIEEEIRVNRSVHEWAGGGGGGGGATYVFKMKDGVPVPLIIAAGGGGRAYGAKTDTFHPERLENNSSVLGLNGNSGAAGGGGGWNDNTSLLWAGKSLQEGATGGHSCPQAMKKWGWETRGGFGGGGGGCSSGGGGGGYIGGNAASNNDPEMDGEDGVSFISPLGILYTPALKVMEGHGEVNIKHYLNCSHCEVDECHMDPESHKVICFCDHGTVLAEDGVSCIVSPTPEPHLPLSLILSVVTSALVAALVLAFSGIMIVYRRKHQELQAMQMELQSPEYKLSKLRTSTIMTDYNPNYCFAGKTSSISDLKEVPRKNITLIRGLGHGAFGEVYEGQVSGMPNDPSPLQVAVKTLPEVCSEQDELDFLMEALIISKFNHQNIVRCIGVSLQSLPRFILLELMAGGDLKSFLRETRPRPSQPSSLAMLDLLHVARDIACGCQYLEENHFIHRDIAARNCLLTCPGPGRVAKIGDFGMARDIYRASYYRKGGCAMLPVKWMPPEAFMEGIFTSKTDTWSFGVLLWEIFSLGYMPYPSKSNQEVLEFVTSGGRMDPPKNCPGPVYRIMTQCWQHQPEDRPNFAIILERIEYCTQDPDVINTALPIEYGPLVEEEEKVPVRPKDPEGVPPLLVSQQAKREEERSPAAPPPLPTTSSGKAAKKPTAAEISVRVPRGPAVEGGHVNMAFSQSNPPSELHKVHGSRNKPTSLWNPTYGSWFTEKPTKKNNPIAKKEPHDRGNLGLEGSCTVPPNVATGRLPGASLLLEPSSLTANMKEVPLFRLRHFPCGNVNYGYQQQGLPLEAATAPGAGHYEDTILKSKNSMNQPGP

NCI-H3122 [5] = test: Antitumor activity against human NCI-H3122 cells xenografted in Balb/c nude mouse assessed as tumor growth inhibition at 20 mg/kg/day, po and measured 15 days post treatment by vernier caliper method relative to control; assay type: functional; conditions: 360 h, time 15 day, read-out: TGI
In short: (§1)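 Female BALB/c nude mice, 6−7 weeks old and 18−22 g, were implanted sc with 5 × 10⁶ exponential-phase H3122 cells in 0.1 mL serum- and antibiotic-free medium. At 150−200 mm³ they were randomized (6 per group) and dosed orally once daily at 10, 20 or 50 mg/kg in 10% NMP/90% PEG300, with a vehicle group. Body weight and caliper tumor volume (a × b²/2) were recorded every 3 days. TGI versus vehicle was determined after 15 days.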

[6] = system: ALK tyrosine kinase receptor (Homo sapiens), Q9UM73 [L1196M]; conditions: Sf21, dose 200.0 nM, time 10.0 min
Chain of ALK tyrosine kinase receptor (Homo sapiens), Q9UM73 [L1196M] (Q9UM73 whole entry L1196M, looked up): as the sequence (Q9UM73 whole entry, the tested form may be a part) above, with L1196M counted along it

NCI-H3122 [7] = test: Antitumor activity against human NCI-H3122 cells xenografted in Balb/c nude mouse assessed as tumor growth inhibition administered orally and measured every 3 days for 15 days by vernier caliper method; assay type: functional, cell-based; conditions: time 15.0 day; in short: as §1
[8] = Cmax in Sprague-Dawley rat at […] measured upto 24 hrs by LC-MS/MS analysis; assay type: ADME, organism-based; design: route intravenous, dose 1 mg/kg, time <=24; conditions: in vivo
[9] = target: T1, ALK tyrosine kinase receptor; test: Covalent inhibition of N-terminal GST tagged human ALK cytoplasmic domain (1058 to 1620 residues) expressed in Sf21 cells in presence of high ATP levels
Target sequence in this assay (Q9UM73 whole entry, the tested form may be a part): as the sequence (Q9UM73 whole entry, the tested form may be a part) above

[10] = Oral bioavailability in Sprague-Dawley rat at 10 mg/kg measured upto 24 hrs by LC-MS/MS analysis; assay type: ADME, organism-based; conditions: in vivo
In short: (§2)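 Male SD rats (200−220 g, n = 3 per group) received 1 mg/kg iv in 5% DMA/10% Solutol HS 15/85% saline, or 10 mg/kg orally in 0.5% CMC-Na. Jugular-vein blood was drawn to 24 h, and plasma was kept at −80 °C. Plasma levels were quantified by LC−MS/MS (LLOQ 1 ng/mL), and parameters were derived by noncompartmental analysis.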

[11] = Tmax in Sprague-Dawley rat at […] measured upto 24 hrs by LC-MS/MS analysis; assay type: ADME, organism-based; conditions: in vivo
[12] = target: T1, ALK tyrosine kinase receptor; test: Inhibition of ALK in human NCI-H3122 cells assessed as downregulation of AKT expression levels at 10 to 500 nM incubated for 24 hrs by western blot analysis; assay type: cell-based; conditions: dose 10-500 nM
In short: (§3)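 H3122 cells were exposed for 24 h at 37 °C to 0, 10, 50, 200 or 500 nM, then lysed in RIPA buffer with protease/phosphatase inhibitors and 1 mM PMSF. Protein was BCA-normalized and run on SDS−PAGE to PVDF. Primary antibodies were applied overnight at 4 °C in 5% BSA/TBST, then HRP secondary (1/5000, 1 h). Detection was by chemiluminescence.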
Target sequence in this assay (Q9UM73 19-1620 limits assumed): as the sequence (Q9UM73 19-1620 limits assumed) above

[13] = Volume of distribution at steady state in Sprague-Dawley rat at 1 mg/kg, iv measured upto 24 hrs by LC-MS/MS analysis; assay type: ADME, organism-based; conditions: in vivo, read-out: Vdss; in short: as §2
[14] = target: T1, ALK tyrosine kinase receptor; test: Inhibition of ALK in human NCI-H3122 cells assessed as downregulation of STAT3 phosphorylation levels at 10 to 500 nM incubated for 24 hrs by western blot analysis; assay type: cell-based; conditions: dose 10-500 nM; in short: as §3
Target sequence in this assay (Q9UM73 19-1620 limits assumed): as above

[15] = Toxicity in Balb/c mouse xenografted with human NCI-H3122 cells assessed as change in body weight at 10 to 50 mg/kg/day, po and measured every 3 days for 15 days; assay type: organism-based; conditions: in vivo, 360 h, dose 10-50 mg/kg/day, time 15 day; in short: as §1
[16] = target: T1, ALK tyrosine kinase receptor; test: Inhibition of ALK phosphorylation in human NCI-H3122 cells at 10 to 500 nM incubated for 24 hrs by western blot analysis; assay type: cell-based; conditions: dose 10-500 nM; in short: as §3
Target sequence in this assay (Q9UM73 19-1620 limits assumed): as above

[17] = Half life in Sprague-Dawley rat at 10 mg/kg, po measured upto 24 hrs by LC-MS/MS analysis; assay type: ADME, organism-based; conditions: in vivo; in short: as §2
NCI-H3122 [18] = test: Antitumor activity against human NCI-H3122 cells xenografted in Balb/c nude mouse assessed as tumor growth inhibition at 50 mg/kg/day, po and measured 15 days post treatment by vernier caliper method relative to control; assay type: functional; conditions: 360 h, time 15 day, read-out: TGI; in short: as §1
[19] = target: T2, Receptor-type tyrosine-protein kinase FLT3 (Homo sapiens, UniProt P36888); test: Inhibition of FLT3 (unknown origin)
T2 sequence (P36888 whole entry): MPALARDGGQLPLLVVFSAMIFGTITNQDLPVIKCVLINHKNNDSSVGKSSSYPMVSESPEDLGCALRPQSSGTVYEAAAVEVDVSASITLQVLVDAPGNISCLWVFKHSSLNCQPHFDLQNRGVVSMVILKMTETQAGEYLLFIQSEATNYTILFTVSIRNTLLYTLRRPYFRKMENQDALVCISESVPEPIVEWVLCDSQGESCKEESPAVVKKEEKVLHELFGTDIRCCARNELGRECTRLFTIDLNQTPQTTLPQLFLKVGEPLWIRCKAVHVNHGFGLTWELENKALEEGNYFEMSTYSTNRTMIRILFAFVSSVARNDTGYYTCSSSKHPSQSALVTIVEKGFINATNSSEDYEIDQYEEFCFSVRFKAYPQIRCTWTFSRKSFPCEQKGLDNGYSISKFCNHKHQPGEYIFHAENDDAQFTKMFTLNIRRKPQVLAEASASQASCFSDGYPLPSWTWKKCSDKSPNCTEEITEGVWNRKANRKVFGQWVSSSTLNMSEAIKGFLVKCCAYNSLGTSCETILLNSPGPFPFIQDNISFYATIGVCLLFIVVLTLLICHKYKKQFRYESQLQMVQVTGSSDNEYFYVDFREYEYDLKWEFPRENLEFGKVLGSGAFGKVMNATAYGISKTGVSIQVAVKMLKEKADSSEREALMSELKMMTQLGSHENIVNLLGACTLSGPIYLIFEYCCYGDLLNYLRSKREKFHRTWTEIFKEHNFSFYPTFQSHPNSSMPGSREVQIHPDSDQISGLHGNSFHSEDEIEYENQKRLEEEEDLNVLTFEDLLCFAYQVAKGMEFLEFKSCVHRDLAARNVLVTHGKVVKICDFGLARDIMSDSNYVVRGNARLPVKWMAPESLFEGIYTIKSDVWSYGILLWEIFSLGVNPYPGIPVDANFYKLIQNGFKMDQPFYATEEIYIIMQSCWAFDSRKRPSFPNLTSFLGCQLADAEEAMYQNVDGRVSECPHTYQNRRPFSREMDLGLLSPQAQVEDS

[20] = target: T1, ALK tyrosine kinase receptor; test: Inhibition of ALK in human NCI-H3122 cells assessed as decrease in STAT3 expression levels at 10 to 500 nM incubated for 24 hrs by western blot analysis; assay type: cell-based; conditions: dose 10-500 nM; in short: as §3
Target sequence in this assay (Q9UM73 19-1620 limits assumed): as the sequence (Q9UM73 19-1620 limits assumed) above

[21] = target: T1, ALK tyrosine kinase receptor; test: Inhibition of ALK in human NCI-H3122 cells assessed as decrease in phosphorylation of AKT at 10 to 500 nM incubated for 24 hrs by western blot analysis; assay type: cell-based; conditions: dose 10-500 nM; in short: as §3
[22] = Binding affinity to L-cysteine assessed as molecular mass incubated for 8 hrs by LC-MS analysis
In short: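 L-cysteine incubated in water with a 5-fold molar excess of compound (or DMSO) for 8 h at 4 °C; reaction mixtures analysed by LC–MS on an ion trap mass spectrometer to detect adduct mass.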

[23] = AUC (0 to infinity) in Sprague-Dawley rat at 10 mg/kg, po measured upto 24 hrs by LC-MS/MS analysis; assay type: ADME, organism-based; design: route oral, dose 10 mg/kg, time <=24; conditions: in vivo; in short: as §2
NCI-H3122 [24] = test: Antitumor activity against human NCI-H3122 cells xenografted in Balb/c nude mouse assessed as tumor growth inhibition at 10 mg/kg/day, po and measured 15 days post treatment by vernier caliper method relative to control; assay type: functional; conditions: 360 h, time 15 day, read-out: TGI; in short: as §1
[25] = target: Fibroblast growth factor receptor 2 (Homo sapiens, UniProt P21802); test: Inhibition of FGFR2 (unknown origin)
Chain of Fibroblast growth factor receptor 2 (P21802 whole entry): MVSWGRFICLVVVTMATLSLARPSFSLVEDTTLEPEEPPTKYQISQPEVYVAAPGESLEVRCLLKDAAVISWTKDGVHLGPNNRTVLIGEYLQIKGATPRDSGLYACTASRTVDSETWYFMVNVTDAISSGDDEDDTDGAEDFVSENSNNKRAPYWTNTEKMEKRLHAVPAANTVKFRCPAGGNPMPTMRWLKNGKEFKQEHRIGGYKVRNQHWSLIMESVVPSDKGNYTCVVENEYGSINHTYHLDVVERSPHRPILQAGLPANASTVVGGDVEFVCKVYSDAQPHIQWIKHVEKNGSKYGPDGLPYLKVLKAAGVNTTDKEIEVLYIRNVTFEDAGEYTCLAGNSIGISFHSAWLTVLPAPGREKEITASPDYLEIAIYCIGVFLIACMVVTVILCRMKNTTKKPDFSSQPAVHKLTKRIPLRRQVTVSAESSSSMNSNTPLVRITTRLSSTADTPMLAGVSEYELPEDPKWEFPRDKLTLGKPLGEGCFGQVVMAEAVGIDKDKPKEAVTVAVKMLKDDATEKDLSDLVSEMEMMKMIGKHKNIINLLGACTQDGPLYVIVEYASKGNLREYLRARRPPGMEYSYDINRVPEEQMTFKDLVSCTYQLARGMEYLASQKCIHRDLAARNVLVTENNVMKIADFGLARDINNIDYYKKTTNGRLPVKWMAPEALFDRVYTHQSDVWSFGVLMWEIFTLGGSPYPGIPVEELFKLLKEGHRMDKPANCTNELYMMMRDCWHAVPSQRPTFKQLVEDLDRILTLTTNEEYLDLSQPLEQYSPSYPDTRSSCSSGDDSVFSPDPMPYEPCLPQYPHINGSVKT

[26] = Clearance in Sprague-Dawley rat at 1 mg/kg, iv measured upto 24 hrs by LC-MS/MS analysis; assay type: ADME, organism-based; conditions: in vivo; in short: as §2

C=CC(=O)NCCCCCCNC(=O)CCN1CCC(c2cc(OC(C)C)c(Nc3ncc(Cl)c(Nc4ccccc4S(=O)(=O)C(C)C)n3)cc2C)CC1
Activity (L02): Non-Toxic
inhibition [1]: Active
IC50 (NCI-H3122 [2]): 750 nM
inhibition [3]: Active

C=CC(=O)NCCOCCOCCNC(=O)CCN1CCC(c2cc(OC(C)C)c(Nc3ncc(Cl)c(Nc4ccccc4S(=O)(=O)C(C)C)n3)cc2C)CC1
inhibition [1]: Active
inhibition [3]: Active

CCC(=O)NCCOCCNC(=O)CCN1CCC(c2cc(OC(C)C)c(Nc3ncc(Cl)c(Nc4ccccc4S(=O)(=O)C(C)C)n3)cc2C)CC1
IC50 [4]: 13.2 nM

C=CC(=O)NCCCNC(=O)CCN1CCC(c2cc(OC(C)C)c(Nc3ncc(Cl)c(Nc4ccccc4S(=O)(=O)C(C)C)n3)cc2C)CC1
Activity (L02): Non-Toxic
inhibition [1]: Active
IC50 (NCI-H3122 [2]): 1140 nM
inhibition [3]: Active

Cc1cc(Nc2ncc(Cl)c(Nc3ccccc3S(=O)(=O)C(C)C)n2)c(OC(C)C)cc1C1CCNCC1 [CERITINIB]
IC50 (NCI-H3122 [2]): 1100 nM
inhibition in vivo at 20 mg/kg/day (NCI-H3122 [5]): 34%
inhibition [6]: Active

C=CC(=O)NCCCCNC(=O)CCN1CCC(c2cc(OC(C)C)c(Nc3ncc(Cl)c(Nc4ccccc4S(=O)(=O)C(C)C)n3)cc2C)CC1
inhibition [1]: Active
inhibition [3]: Active

C=CC(=O)NCCOCCOCCOCCNC(=O)CCN1CCC(c2cc(OC(C)C)c(Nc3ncc(Cl)c(Nc4ccccc4S(=O)(=O)C(C)C)n3)cc2C)CC1
Activity (L02): Non-Toxic
inhibition [1]: Active
IC50 (NCI-H3122 [2]): 610 nM
inhibition [3]: Active

C=CC(=O)NCCOCCNC(=O)CCN1CCC(c2cc(OC(C)C)c(Nc3ncc(Cl)c(Nc4ccccc4S(=O)(=O)C(C)C)n3)cc2C)CC1
TGI (NCI-H3122 [7]): Dose-dependent effect
Activity (L02): Non-Toxic
inhibition [1]: Active
Cmax [8]: 157 ng/mL
IC50 [9]: 1.4 nM
bioavailability [10]: 12.1%
Tmax [11]: 2.67 h
inhibition [12]: Active
IC50 (NCI-H3122 [2]): 150 nM
IC50 [4]: 0.5 nM
Vd [13]: 2.81 L/kg
inhibition [14]: Active
Activity [15]: Non-Toxic
inhibition [16]: Active
inhibition in vivo at 20 mg/kg/day (NCI-H3122 [5]): 49.7%
half-life [17]: 173 min
inhibition in vivo at 50 mg/kg/day (NCI-H3122 [18]): 62%
IC50 [19]: 875 nM
inhibition [6]: Active
inhibition [20]: Active
inhibition [21]: Active
Activity [22]: 891 Da
inhibition [3]: Active
AUC(0-inf) [23]: 859 ng·h/mL
inhibition in vivo at 10 mg/kg/day (NCI-H3122 [24]): 39.7%
IC50 [25]: > 1000 nM
clearance [26]: 17 mL/min/kg

C=CC(=O)NCCCCCCCCNC(=O)CCN1CCC(c2cc(OC(C)C)c(Nc3ncc(Cl)c(Nc4ccccc4S(=O)(=O)C(C)C)n3)cc2C)CC1
Activity (L02): Non-Toxic
inhibition [1]: Active
IC50 (NCI-H3122 [2]): 720 nM
inhibition [3]: Active
